# Experimental data pooled from the literature.
# Compare with care: the assays were run in different laboratories.
# CYP2C19: Cytochrome P450 2C19 (CYP2C19, Homo sapiens, UniProt P33261)
SMILES,tested on,test,system,setting,quantity,value
NCc1ccc(-c2nn(Cc3ccncc3)c3ccccc23)o1,,,"male CD-1 mouse, plasma","intravenous, 5 mg/kg",C0,1360 ng/mL
OB(O)c1csc2ccccc12,HFF-1,"cell growth or viability, resazurin",,"50 µM, 24 h",viability,> 75%
CN(CCOc1ccc(CC2SC(=O)NC2=O)cc1)c1ccccn1 (stereo not drawn),A549,"cell growth or viability, resazurin",,72 h,CC50,100 µM
C[C@H]1Oc2cc(cnc2N)-c2c(nn(C)c2C#N)CN(C)C(=O)c2ccc(F)cc21,,,"male Sprague-Dawley rat, plasma","oral, 5 mg/kg, single dose",Tmax,1.5 h
C=CCn1c(=O)c2cnc(Nc3ccc(N4CCN(C)CC4)cc3)nc2n1-c1ccc2c(n1)[C@@](O)(CC)CC2,,,"dog, plasma","intravenous, 3 mg/kg",clearance,46 mL/min/kg
CCC(CC)COC(=O)[C@H](C)N[P@](=O)(OC[C@H]1O[C@@](C#N)(c2ccc3c(N)ncnn23)[C@H](O)[C@@H]1O)Oc1ccccc1,A549,"cell growth or viability, resazurin",,72 h,CC50,25 µM
[N-]=[N+]=N[C@]1(CO)O[C@@H](n2ccc(N)nc2=O)[C@@H](F)[C@@H]1O,A549,"cell growth or viability, ATP luminescence",,72 h,CC50,> 50 µM
CSc1ccccc1C(=O)NCCn1cc(C(=O)NCc2cccc(C)n2)c(=O)c2cc3c(cc21)OC(F)(F)O3,CYP2C19,"enzyme activity, inhibitor","human, liver microsomes","20 min, without NADPH, with preincubation",IC50,> 100 µM
O=c1[nH]cc(F)c(=O)[nH]1,A549,"cell growth or viability, CCK-8",,50 µM,viability,27.3%
CN(C)C(=O)c1cc2cnc(Nc3ccc(-c4ccc5c(=O)cc(N6CCOCC6)oc5c4)cc3)nc2n1C1CCCC1.Cl,,,"BALB/c mouse, plasma","intravenous, 2 mg/kg",CL/F,0.7 L/h/kg
CSc1ccccc1C(=O)NCCn1cc(C(=O)NCc2cccc(C)n2)c(=O)c2cc3c(cc21)OCO3,CYP2C19,"enzyme activity, inhibitor","human, liver microsomes","20 min, without NADPH, with preincubation",IC50,> 100 µM
O=C(CCCCCCC(=O)Nc1ccccc1)NO,CYP2C19,"enzyme activity, inhibitor, fluorescence",,,IC50,3.26 µM
